≈ marks a conversion by molar mass, not a printed value.
What was measured:
Format in all cases: functional
Staphylococcus aureus [1] = assay: Antimicrobial activity against panton-valentine leukocidin-positive community-acquired methicillin-resistant Staphylococcus aureus 490 by agar dilution CLSI method
In short: (§1)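 Agar dilution MIC per CLSI methodology; calcium supplemented for daptomycin testing; vancomycin plates read after a full 24-h incubation.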

Staphylococcus aureus [2] = assay: Antimicrobial activity against vancomycin-resistant Staphylococcus aureus 509 Michigan by agar dilution CLSI method; in short: as §1
Staphylococcus aureus [3] = assay: Antimicrobial activity against vancomycin-intermediate Staphylococcus aureus 504 after 50 passages by multi-step resistance selection technique
In short: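 Multistep selection: S. aureus strains (MSSA and MRSA, including VISA and VRSA) were passaged serially once daily in subinhibitory concentrations of each antimicrobial. Mutant and parent identities were confirmed by pulsed-field gel electrophoresis at the end of the study. Mutant MIC stability was checked after 10 daily subcultures on antibiotic-free media.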

Staphylococcus aureus [4] = assay: Antimicrobial activity against vancomycin-resistant Staphylococcus aureus 509 Michigan after 20 passages by multi-step resistance selection technique
In short: (§2)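 Multistep selection: 10 S. aureus strains (8 MRSA incl. two VRSA, two VISA; 2 MSSA) serially passaged daily at subinhibitory concentrations of each antimicrobial; MICs of mutants retested and compared with parent; clone identity versus parent confirmed by pulsed-field gel electrophoresis at study end.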

Staphylococcus aureus [5] = assay: Antimicrobial activity against vancomycin-resistant Staphylococcus aureus 510 Hershey after 18 passages by multi-step resistance selection technique; in short: as §2
Staphylococcus aureus [6] = assay: Antimicrobial activity against methicillin-resistant Staphylococcus aureus 525 after 20 passages by multi-step resistance selection technique
In short: (§3)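 Multistep selection by daily serial passage of each strain in subinhibitory drug concentrations for the stated number of passages. Mutant MIC was then determined. Identity of mutants and parents was confirmed by pulsed-field gel electrophoresis.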

Staphylococcus aureus [7] = assay: Antimicrobial activity against methicillin-resistant Staphylococcus aureus 547 after 21 passages by multi-step resistance selection technique; in short: as §3
Staphylococcus aureus [8] = assay: Antimicrobial activity against vancomycin-intermediate Staphylococcus aureus 555 Hershey after 50 passages by multi-step resistance selection technique; in short: as §2
Staphylococcus aureus [9] = assay: Antimicrobial activity against methicillin-susceptible Staphylococcus aureus 540 after 24 passages by multi-step resistance selection technique; in short: as §3
Staphylococcus aureus [10] = assay: Antimicrobial activity against methicillin-susceptible Staphylococcus aureus 543 after 17 passages by multi-step resistance selection technique; in short: as §3
Staphylococcus aureus [11] = assay: Antimicrobial activity against panton-valentine leukocidin-negative community-acquired methicillin-resistant Staphylococcus aureus 481 after 14 passages with daptomycin measured after 10 antibiotic-free subculture by multi-step resistance selection technique
In short: (§4)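 Mutants from multistep daily serial passage in subinhibitory drug were then subcultured daily 10 times on antibiotic-free medium. MIC was redetermined after these subcultures to assess stability. Clone identity was checked by pulsed-field gel electrophoresis.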

Staphylococcus aureus [12] = assay: Antimicrobial activity against panton-valentine leukocidin-negative community-acquired methicillin-resistant Staphylococcus aureus 481 after 37 passages with Linezolid measured after 10 antibiotic-free subculture by multi-step resistance selection technique; in short: as §4
Staphylococcus aureus [13] = assay: Antimicrobial activity against panton-valentine leukocidin-positive community-acquired methicillin-resistant Staphylococcus aureus 490 after 14 passages with daptomycin measured after 10 antibiotic-free subculture by multi-step resistance selection technique
In short: (§5)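 Multistep-selected mutants (daily passage at subinhibitory drug levels) then subcultured 10 times daily on antibiotic-free medium; MIC redetermined afterwards and compared with the MIC recorded at the end of selection; clone identity to parent checked by pulsed-field gel electrophoresis.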

Staphylococcus aureus [14] = assay: Antimicrobial activity against vancomycin-intermediate Staphylococcus aureus 504 after 16 passages with quinupristin-dalfopristin measured after 10 times antibiotic-free subculture by multi-step resistance selection technique; in short: as §5
Staphylococcus aureus [15] = assay: Antimicrobial activity against vancomycin-resistant Staphylococcus aureus 509 Michigan after 14 passages with CG400549 measured after 10 antibiotic-free subculture by multi-step resistance selection technique; in short: as §5
Staphylococcus aureus [16] = assay: Antimicrobial activity against vancomycin-resistant Staphylococcus aureus 509 Michigan after 28 passages with Linezolid measured after 10 antibiotic-free subculture by multi-step resistance selection technique; in short: as §5
Staphylococcus aureus [17] = assay: Antimicrobial activity against vancomycin-resistant Staphylococcus aureus 509 Michigan after 18 passages with quinupristin-dalfopristin measured after 10 antibiotic-free subculture by multi-step resistance selection technique; in short: as §5
Staphylococcus aureus [18] = assay: Antimicrobial activity against vancomycin-resistant Staphylococcus aureus 510 Hershey after 14 passages with CG400549 measured after 10 antibiotic-free subculture by multi-step resistance selection technique; in short: as §5
Staphylococcus aureus [19] = assay: Antimicrobial activity against methicillin-resistant Staphylococcus aureus 547 by agar dilution CLSI method
In short: (§6)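 CLSI agar dilution MIC against S. aureus clinical isolates. Calcium was added to the medium for daptomycin testing. Vancomycin plates were read after a full 24-h incubation.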

Staphylococcus aureus [20] = assay: Antimicrobial activity against methicillin-susceptible Staphylococcus aureus 540 by agar dilution CLSI method; in short: as §6
Staphylococcus aureus [21] = assay: Antimicrobial activity against methicillin-susceptible Staphylococcus aureus 543 by agar dilution CLSI method; in short: as §6
Staphylococcus aureus [22] = assay: Antimicrobial activity against panton-valentine leukocidin-negative community-acquired methicillin-resistant Staphylococcus aureus 481 after 14 passages by multi-step resistance selection technique; in short: as §3
Staphylococcus aureus [23] = assay: Antimicrobial activity against panton-valentine leukocidin-positive community-acquired methicillin-resistant Staphylococcus aureus 490 after 14 passages by multi-step resistance selection technique; in short: as §2
Staphylococcus aureus [24] = assay: Antimicrobial activity against methicillin-resistant Staphylococcus aureus 525 after 14 passages with CG400549 measured after 10 antibiotic-free subculture by multi-step resistance selection technique; in short: as §4
Staphylococcus aureus [25] = assay: Antimicrobial activity against methicillin-resistant Staphylococcus aureus 547 after 14 passages with CG400549 measured after 10 antibiotic-free subculture by multi-step resistance selection technique; in short: as §4
Staphylococcus aureus [26] = assay: Antimicrobial activity against methicillin-resistant Staphylococcus aureus 547 after 21 passages with quinupristin-dalfopristin measured after 10 antibiotic-free subculture by multi-step resistance selection technique; in short: as §4
Staphylococcus aureus [27] = assay: Antimicrobial activity against methicillin-susceptible Staphylococcus aureus 540 after 14 passages with CG400549 measured after 10 antibiotic-free subculture by multi-step resistance selection technique; in short: as §4
Staphylococcus aureus [28] = assay: Antimicrobial activity against methicillin-susceptible Staphylococcus aureus 543 after 18 passages with quinupristin-dalfopristin measured after 10 antibiotic-free subculture by multi-step resistance selection technique; in short: as §4
Staphylococcus aureus [29] = assay: Antimicrobial activity against methicillin-resistant Staphylococcus aureus 490 after single-step resistance selection by agar dilution CLSI method
In short: (§7)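 Single-step selection on drug-containing agar across 10 strains (2 MSSA, 8 MRSA, including VRSA and VISA). Colonies arising on confluent background growth were retested by CLSI agar dilution MIC. Resistance was defined as an MIC more than 4× the parent MIC.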

Staphylococcus aureus [30] = assay: Antimicrobial activity against methicillin-resistant Staphylococcus aureus 525 after single-step resistance selection by agar dilution CLSI method; in short: as §7
Staphylococcus aureus [31] = assay: Antimicrobial activity against methicillin-susceptible Staphylococcus aureus 540 after single-step resistance selection by agar dilution CLSI method; in short: as §7
Staphylococcus aureus [32] = assay: Antimicrobial activity against vancomycin-intermediate Staphylococcus aureus 504 after 14 passages by multi-step resistance selection technique; in short: as §2
Staphylococcus aureus [33] = assay: Antimicrobial activity against vancomycin-resistant Staphylococcus aureus 510 Hershey after 14 passages by multi-step resistance selection technique; in short: as §2
Staphylococcus aureus [34] = assay: Antimicrobial activity against methicillin-susceptible Staphylococcus aureus 540 after 14 passages by multi-step resistance selection technique; in short: as §3
Staphylococcus aureus [35] = assay: Antimicrobial activity against methicillin-susceptible Staphylococcus aureus 543 after 14 passages by multi-step resistance selection technique; in short: as §3
Staphylococcus aureus [36] = assay: Antimicrobial activity against panton-valentine leukocidin-positive community-acquired methicillin-resistant Staphylococcus aureus 490 after 17 passages by multi-step resistance selection technique; in short: as §2

SMILES | MIC (Staphylococcus aureus [1]) [µg/mL] | MIC (Staphylococcus aureus [2]) [µg/mL] | MIC (Staphylococcus aureus [11]) [µg/mL] | MIC (Staphylococcus aureus [12]) [µg/mL] | MIC (Staphylococcus aureus [13]) [µg/mL] | MIC (Staphylococcus aureus [14]) [µg/mL] | MIC (Staphylococcus aureus [15]) [µg/mL] | MIC (Staphylococcus aureus [16]) [µg/mL] | MIC (Staphylococcus aureus [17]) [µg/mL] | MIC (Staphylococcus aureus [18]) [µg/mL] | MIC (Staphylococcus aureus [19]) [µg/mL] | MIC (Staphylococcus aureus [20]) [µg/mL] | MIC (Staphylococcus aureus [21]) [µg/mL] | MIC (Staphylococcus aureus [22]) [µg/mL] | MIC (Staphylococcus aureus [24]) [µg/mL] | MIC (Staphylococcus aureus [25]) [µg/mL] | MIC (Staphylococcus aureus [26]) [µg/mL] | MIC (Staphylococcus aureus [27]) [µg/mL] | MIC (Staphylococcus aureus [28]) [µg/mL] | MIC (Staphylococcus aureus [29]) [µg/mL] | further results
CCCCCCCCCC(=O)N[C@@H](Cc1c[nH]c2ccccc12)C(=O)N[C@H](CC(N)=O)C(=O)N[C@@H](CC(=O)O)C(=O)N[C@@H]1C(=O)NCC(=O)N[C@@H](CCCN)C(=O)N[C@@H](CC(=O)O)C(=O)N[C@H](C)C(=O)N[C@@H](CC(=O)O)C(=O)NCC(=O)N[C@H](CO)C(=O)N[C@@H]([C@H](C)CC(=O)O)C(=O)N[C@@H](CC(=O)c2ccccc2N)C(=O)O[C@@H]1C | 1 (≈ 0.617 µM) | 1 (≈ 0.617 µM) | 8 (≈ 4.94 µM) | 1 (≈ 0.617 µM) | 4 (≈ 2.47 µM) | 2 (≈ 1.23 µM) | 1 (≈ 0.617 µM) | 2 (≈ 1.23 µM) | 1 (≈ 0.617 µM) | 1 (≈ 0.617 µM) | 1 (≈ 0.617 µM) | 1 (≈ 0.617 µM) | 1 (≈ 0.617 µM) | 8 (≈ 4.94 µM) | 1 (≈ 0.617 µM) | 1 (≈ 0.617 µM) | 1 (≈ 0.617 µM) | 1 (≈ 0.617 µM) | 2 (≈ 1.23 µM) | 0.5 (≈ 0.309 µM) | MIC (Staphylococcus aureus [3]): 16 µg/mL (≈ 9.87 µM); MIC (Staphylococcus aureus [4]): 8 µg/mL (≈ 4.94 µM); MIC (Staphylococcus aureus [5]): 8 µg/mL (≈ 4.94 µM); MIC (Staphylococcus aureus [6]): 8 µg/mL (≈ 4.94 µM); MIC (Staphylococcus aureus [7]): 8 µg/mL (≈ 4.94 µM); MIC (Staphylococcus aureus [8]): 32 µg/mL (≈ 19.7 µM); MIC (Staphylococcus aureus [9]): 8 µg/mL (≈ 4.94 µM); MIC (Staphylococcus aureus [10]): 8 µg/mL (≈ 4.94 µM); MIC (Staphylococcus aureus [23]): 8 µg/mL (≈ 4.94 µM); MIC (Staphylococcus aureus [30]): 0.5 µg/mL (≈ 0.309 µM); MIC (Staphylococcus aureus [31]): 0.5 µg/mL (≈ 0.309 µM)
Cc1c(N)cccc1Cn1ccc(OCCc2cccs2)cc1=O [CG-400549] | 0.25 (≈ 0.734 µM) | 1 (≈ 2.94 µM) | 0.25 (≈ 0.734 µM) | 0.125 (≈ 0.367 µM) | 0.25 (≈ 0.734 µM) | 0.5 (≈ 1.47 µM) | > 64 | 0.5 (≈ 1.47 µM) | 1 (≈ 2.94 µM) | 4 (≈ 11.7 µM) | 0.125 (≈ 0.367 µM) | 0.125 (≈ 0.367 µM) | 0.125 (≈ 0.367 µM) | 2 (≈ 5.87 µM) | 4 (≈ 11.7 µM) | 8 (≈ 23.5 µM) | 0.125 (≈ 0.367 µM) | 4 (≈ 11.7 µM) | 0.125 (≈ 0.367 µM) | 0.125 (≈ 0.367 µM) | MIC (Staphylococcus aureus [32]): 2 µg/mL (≈ 5.87 µM); MIC (Staphylococcus aureus [33]): 4 µg/mL (≈ 11.7 µM); MIC (Staphylococcus aureus [34]): 16 µg/mL (≈ 47 µM); MIC (Staphylococcus aureus [35]): 8 µg/mL (≈ 23.5 µM); MIC (Staphylococcus aureus [36]): 8 µg/mL (≈ 23.5 µM); MIC (Staphylococcus aureus [30]): 0.125 µg/mL (≈ 0.367 µM); MIC (Staphylococcus aureus [31]): 0.125 µg/mL (≈ 0.367 µM)

— ChEMBL document CHEMBL1137665, “Antistaphylococcal activity of CG400549, a new experimental FabI inhibitor, compared with that of other agents” (2007)
